This is an account of results in ChEMBL document CHEMBL1139463, “SAR by MS: discovery of a new class of RNA-binding small molecules for the hepatitis C virus: internal ribosome entry site IIA subdomain” (J Med Chem, 2005).

Series [1] can be described thus: Binding affinity to HCV 29-mer 2A RNA by MS based binding assay. More on the design: species or system Hepacivirus hominis.
The next series has as its system Hepatitis C virus. Kind of series: Reduction of HCV RNA levels by HCV replicon assay. In kind it is functional, organism-based, Hepacivirus hominis. A digest of the protocol: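 HCV replicon cells treated with compound; intracellular HCV RNA levels quantified by RT-PCR.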
(In general: Replicon systems follow genome replication, usually without infectious particles.)

Series [2] can be described thus: Cytotoxicity against Huh7 cells by MTT assay. Format: cell-based, Huh-7. Conditions: human. A digest of the protocol:
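Huh-7 cells; viability read by MTT; 50% cytotoxic concentration (CC50) reported.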

A short description of series [3]: Binding affinity to HCV 40-mer RNA by MS based binding assay. Set-up: species or system Hepacivirus hominis.

As for `CC(C)CCOc1ccc2nc(N)n(CCCN(C)C)c2c1`, in series [1], the dissociation constant Kd was found to be 48 µM. In other words, the double-digit micromolar range. On to `CN(C)CCCn1c(N)nc2ccc3c(c21)CC(CN(C)C)CO3` (stereo not given), for which a half-maximal effect in the series on Hepatitis C virus (EC50) was put at 3.9 µM. In series [2], this molecule displayed a CC50 greater than 100 µM. In series [3], this molecule displayed a Kd of 860 nM. The molecule `CN(C)CC1COc2ccc3nc4n(c3c2C1)CC(CN(C)C)CN4` (stereo not given) returned a half-maximal effective concentration (EC50) with Hepatitis C virus of 5.4 µM. Also, the half-maximal cytotoxic concentration (CC50) in series [2] was greater than 100 µM. Moreover, in series [3], the Kd was 720 nM.

In series [1], `Nc1nc2ccccc2n1CCCN1CCCC1` gave a Kd of 125 µM. Still for that read-out and setting: as for `COc1ccc2c(c1)nc(N)n2CCCN(C)C`, the figure is greater than 200 µM; as for `COc1ccc2nc(N)n(CCCN(C)C)c2c1`, 40 µM.

In the series with Hepatitis C virus, `CN(C)CCCOc1ccc2nc3n(c2c1)CC(CN(C)C)CN3` (stereo not given) yielded an EC50 of 29 µM. In series [2], the CC50 was greater than 100 µM. Moreover, the Kd in series [3] is 3500 nM. Molecule `CN(C)CCCOc1ccc2nc(N)n(CCCN(C)C)c2c1` yielded an EC50 with Hepatitis C virus of 37 µM. In series [2], this molecule had a 50% cytotoxic concentration (CC50) greater than 100 µM. Besides, the Kd in series [1] stood at 10 µM; in series [3] it was 17000 nM. Molecule `CN(C)CCCn1c(N)nc2ccc(OCCN(C)C)cc21` yielded a Kd in series [1] of 8 µM. This lies in the single-digit micromolar range. In turn, `CN(C)CCCOc1ccc2c(c1)nc(N)n2CCCN(C)C` yielded an equilibrium dissociation constant (Kd) in series [1] greater than 100 µM.

In turn, `CCN(CC)CCCn1c(N)nc2ccccc21` showed a Kd in series [1] of 130 µM. Same read-out and setting: the same measure for `CCCCN(CCCC)CCCn1c(N)nc2ccccc21`: greater than 200 µM. The molecule `CN(C)CCCOc1ccc2nc(N)[nH]c2c1` registered a Kd in series [1] greater than 100 µM. Still for that read-out and setting: the same measure for `CN(C)CCCOc1ccc2ncn(CCCN(C)C)c2c1`: greater than 100 µM; for `Nc1nc2ccccc2n1CCCN1CCOCC1`: greater than 200 µM; for `CN(C)CCCCOc1ccc2nc(N)n(CCCN(C)C)c2c1`: 7 µM. The molecule `COc1cccc2nc(N)n(CCCN(C)C)c12` displayed a Kd in series [1] of 50 µM.

In series [1], `CN(C)CCCn1c(N)nc2ccc(OCc3ccccc3)cc21` yielded a Kd of 99 µM.

In the case of `CN(C)CCCn1c(N)nc2ccc3c(c21)CC(CN(C)C)O3` (stereo not given), a half-maximal effect in the series with Hepatitis C virus (EC50) was put at 1.5 µM. Moreover, the half-maximal cytotoxic concentration (CC50) in series [2] was greater than 100 µM. For the same molecule, the dissociation constant (Kd) in series [3] was found to be 1700 nM.

Turning to `COc1cccc2c1nc(N)n2CCCN(C)C`, the Kd in series [1] is greater than 200 µM. For `CN(C)CCCn1c(N)nc2ccccc21`, the CC50 in series [2] is greater than 100 µM. For the same molecule, the values for the dissociation constant Kd in series [1] and in series [3] were 100 µM and greater than 100000 nM, respectively. `CCCn1c(N)nc2ccccc21`: the Kd in series [1] was greater than 200 µM.

As usually defined, the Kd is the free concentration of one partner at which half of the binding sites on the other are occupied at equilibrium, for simple one-to-one binding. Read a low Kd as tighter binding. As usually defined, the EC50 is the concentration needed to bring the measured effect to its halfway point. A word on the CC50: it is the concentration giving 50% cytotoxicity.
